Test results as given in ChEMBL document CHEMBL1250478 (J Med Chem, 2010).
Activity calls are given as the source filed them. The calls are words filed in the database; no cut-off is given here.

How the values were obtained:
Plasmodium falciparum [1] = experiment: Inhibition of hemozoin formation in early trophozoites of chloroquine-sensitive Plasmodium falciparum D6 infected in RBC assessed as enlarged digestive vacuole at 100 nM after 24 hrs by microscopic analysis; assay type: functional, organism-based
How it was run: (§1)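 Ring-stage D6 parasites synchronized with 5% sorbitol, suspended at 1% hematocrit and drug added from 1 mM stock. Incubated 24 h at 37 °C under 5% O2/5% CO2/90% N2 alongside a no-drug control. Giemsa-stained smears were used for parasitemia and for microscopic examination of hemozoin and parasite morphology.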

Mus musculus = experiment: Toxicity in NMRI mouse at 30 mg/kg, po administered as single dose; assay type: organism-based; design: dose 30 mg/kg, route oral; details: in vivo
Plasmodium falciparum [2] = experiment: Antiplasmodial activity against chloroquine-sensitive Plasmodium falciparum D6 early trophozoites infected in NMRI mice (Mus musculus) RBC assessed as inhibition of hemozoin formation at 50 nM after 24 hrs by microscopic analysis; assay type: functional, organism-based; how it was run: as §1
Plasmodium berghei [3] = experiment: Antiplasmodial activity against Plasmodium berghei infected in NMRI mice (Mus musculus) assessed as parasitaemia level at 30 mg/kg, perorally administered as single dose measured after 3 days relative to control; assay type: functional; details: route oral
How it was run: (§2)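 P. berghei blood diluted in saline to 10^8 parasitized erythrocytes/mL; 0.2 mL given i.v. to groups of 3 female NMRI mice (controls 5). Compounds dosed at 10 ml/kg either once on day 1 (oral gavage or subcutaneous) or orally at 4, 24, 48, 72 h post-infection. Parasitemia read by FACS on 100,000 RBCs from tail blood on day 3 (single dose) or day 4 (quadruple dose). Activity = % reduction versus control mean. Survival monitored to 30 days.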

Plasmodium falciparum [4] = experiment: Antiplasmodial activity against chloroquine-resistant Plasmodium falciparum Dd2 early trophozoites infected in NMRI mice (Mus musculus) RBC assessed as inhibition of hemozoin formation at 10 nM after 24 hrs by microscopic analysis; assay type: functional, organism-based
How it was run: (§3)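 D6 and Dd2 cultures synchronized to ring stage with 5% sorbitol, suspended at 1% hematocrit and exposed to drug (from 1 mM stock) for 24 h at 37 °C under 5% O2/5% CO2/90% N2. Giemsa-stained smears examined by microscopy for hemozoin, parasitemia and parasite morphology.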

Plasmodium falciparum [5] = experiment: Antiplasmodial activity against chloroquine-sensitive Plasmodium falciparum D6 early trophozoites infected in NMRI mice (Mus musculus) RBC assessed as inhibition of hemozoin formation at 10 nM after 24 hrs by microscopic analysis; assay type: functional, organism-based; how it was run: as §1
Plasmodium berghei [6] = experiment: Antiplasmodial activity against Plasmodium berghei infected in NMRI mice (Mus musculus) assessed as survival rate at 30 mg/kg, perorally administered as 4 consecutive doses measured post last dose; assay type: functional; details: route oral; how it was run: as §2
Plasmodium falciparum [7] = experiment: Antiplasmodial activity against synchronized chloroquine-resistant Plasmodium falciparum Dd2 infected in NMRI mice (Mus musculus) RBC assessed as inhibition of hemozoin formation at 100 nM after 24 hrs by colorimetric analysis; assay type: functional, organism-based
How it was run: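 Sorbitol-synchronized D6 and Dd2 cultures at 1% hematocrit were drug-treated for 24 h at 37 °C. Parasites were freed by freeze-thaw and saponin/Triton lysis buffer (37 °C, 30 min). Hemozoin was pelleted at 215,000 g, washed with acetone and PBS, then dissolved in 0.2 N NaOH. Heme was quantified by A400 (ε 91,000 cm-1M-1) per parasitized erythrocyte. Baseline was taken from 0 h culture.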

Plasmodium berghei [8] = experiment: Antiplasmodial activity against Plasmodium berghei infected in NMRI mice (Mus musculus) assessed as survival rate at 30 mg/kg, subcutaneously administered as single dose; assay type: functional; details: route subcutaneous; how it was run: as §2
Plasmodium berghei [9] = experiment: Antiplasmodial activity against Plasmodium berghei infected in NMRI mice (Mus musculus) assessed as survival rate at 30 mg/kg, perorally administered as single dose; assay type: functional; details: route oral; how it was run: as §2
Plasmodium berghei [10] = experiment: Antiplasmodial activity against Plasmodium berghei infected in NMRI mice (Mus musculus) assessed as parasitaemia level at 30 mg/kg, perorally administered as 4 consecutive doses measured after 3 days post last dose relative to control; assay type: functional; details: route oral; how it was run: as §2
Plasmodium berghei [11] = experiment: Antiplasmodial activity against Plasmodium berghei infected in NMRI mice (Mus musculus) assessed as parasitaemia level at 46 mg/kg, perorally administered as 4 consecutive doses measured after 4 days post last dose relative to control; assay type: functional; details: route oral
Plasmodium falciparum [12] = experiment: Antiplasmodial activity against chloroquine-resistant Plasmodium falciparum Dd2 early trophozoites infected in NMRI mice (Mus musculus) RBC assessed as inhibition of hemozoin formation at 50 nM after 24 hrs by microscopic analysis; assay type: functional, organism-based; how it was run: as §3
Plasmodium berghei [13] = experiment: Antiplasmodial activity against Plasmodium berghei infected in NMRI mice (Mus musculus) assessed as parasitaemia level at 30 mg/kg, subcutaneously after 3 days relative to control; assay type: functional; details: route subcutaneous; how it was run: as §2
Plasmodium berghei [14] = experiment: Antiplasmodial activity against Plasmodium berghei infected in NMRI mice (Mus musculus) assessed as survival rate at 46 mg/kg, perorally administered as 4 consecutive doses measured post last dose; assay type: functional; details: route oral; how it was run: as §2
Plasmodium falciparum [15] = experiment: Antiplasmodial activity against synchronized chloroquine-sensitive Plasmodium falciparum D6 infected in NMRI mice (Mus musculus) RBC assessed as inhibition of hemozoin formation at 10 nM after 24 hrs by colorimetric analysis; assay type: functional, organism-based
How it was run: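 D6 cultures synchronized with sorbitol, held at 1% hematocrit, drug-treated 24 h at 37 °C. Parasites freeze-thawed, then lysed 30 min at 37 °C in saponin/Triton X-100 buffer. Hemozoin pelleted at 215,000 g, washed with acetone and PBS, dissolved 2 h in 0.2 N NaOH. Heme read at A400 (ε 91,000 cm-1M-1) and expressed per parasitized erythrocyte. A 0 h culture gave the baseline.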

Q: For Clc1ccc2c(NCCCN3CCC(NC(c4ccccn4)c4ccccn4)CC3)ccnc2c1 [DM-1157], which inhibition (Plasmodium falciparum [1]) is on record?
A: Active

Q: And the Activity (Mus musculus)?
A: Non-toxic

Q: What about the inhibition (Plasmodium falciparum [2]) of the same compound?
A: Active

Q: What about the Activity (Plasmodium berghei [3]) of the same compound?
A: 94%

Q: And the inhibition (Plasmodium falciparum [4])?
A: Active

Q: What about the inhibition (Plasmodium falciparum [5]) of the same compound?
A: Active

Q: And the Survival (Plasmodium berghei [6])?
A: 27 days

Q: And the inhibition (Plasmodium falciparum [7])?
A: Active

Q: And the Survival (Plasmodium berghei [8])?
A: 9 days

Q: What about the Survival (Plasmodium berghei [9]) of the same compound?
A: 7 days

Q: What about the Activity (Plasmodium berghei [10]) of the same compound?
A: >99.9%

Q: And the Activity (Plasmodium berghei [11])?
A: >99.9%

Q: What about the inhibition (Plasmodium falciparum [12]) of the same compound?
A: Active

Q: And the Activity (Plasmodium berghei [13])?
A: 99.3%

Q: What about the Survival (Plasmodium berghei [14]) of the same compound?
A: 30 days

Q: And the inhibition (Plasmodium falciparum [15])?
A: Active
